Experimental data as given in paper PMC11737066 (RSC Advances, 2025).

Test: Parallel artificial membrane permeability assay
Format: in vitro ADME
Details: 24 h incubation at 37 °C; initial minus final donor and acceptor concentration
In short: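 Artificial membrane made of 1% (mass fraction) lecithin in dodecane, applied to hydrophobic PVDF filter donor wells. Test compound solution was added to the donor side, and the donor/acceptor sandwich was incubated 24 h at 37 °C. Donor and acceptor concentrations were taken from maximum absorbance (scan 190–400 nm). Membrane integrity was checked with brilliant cresyl blue and lucifer yellow.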

SMILES | % of compound integrated in membrane
CCCCCCCCCCCC[N+](C)(C)Cc1ccccc1.[Br-] [BAB, dimethyldodecylbenzylammonium bromide] | ≈ 97%
CCCCCCCCCCCCCCCC[n+]1ccccc1 [CPC, cetylpyridinium chloride] | ≈ 97%
